Laboratory results as given in ChEMBL document CHEMBL1135575, “Synthesis and structure-activity relationships of 3-aryloxindoles: a new class of calcium-dependent, large conductance potassium (maxi-K) channel openers with neuroprotective properties” (J Med Chem, 2002).
Where “and” joins values, the source holds several entries; their conditions need not be identical. Equal values may be shown once.

Columns and labels:
[1] = (§1) Effect on Maxi-K-Mediated outward current in Xenopus laevis oocytes expressing cloned mSlo maxi-K channels at 20 uM; format: functional, Oocyte
Summary of the method: (§2)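 Two-electrode voltage clamp on Xenopus oocytes expressing cloned mSlo. Steps of 500–750 ms ran from a holding potential of -60 to +140 mV in 20 mV increments, without and with compound at 20 μM in the chamber. Each experiment ended with 10 min of 50 nM iberiotoxin, and that residual current was subtracted. The IbTx-sensitive current is given as % of drug-free control, from at least five oocytes.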

[2] = organism: Rattus norvegicus; assay: Electrically stimulated [3H]-glutamate release in hippocampal slices; format: functional, Hippocampus
Summary of the method: (§3)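 Hippocampal wedges (350 μm) from male Sprague–Dawley rats were washed in Krebs buffer with adenosine deaminase. They were loaded with 5 μCi [3H]-glutamate for 30 min at 37 °C, then superfused and collected as 5 min fractions. Release was evoked by field stimulation (35 mA, 10 Hz, 2 ms pulses, 1 min) at fractions 3 (S1) and 13 (S2). Compound was present from 30 min before S2. Data are S2/S1 ratios, analysed by ANOVA with Newman–Keuls.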

[3] = system: Rattus norvegicus; assay: Brain level concentration after IV administration (4.6 mg/kg) in male rats at 0.25 hours; format: functional, organism-based
Summary of the method: (§4)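 Male Sprague–Dawley rats (ca. 225 g) got a tail-vein bolus of 2 mL/kg. Three animals per group were killed by CO2 at 0.25 and 2 h. Whole brain and blood were taken. Brain homogenates and plasma were extracted with CH3CN and assayed by HPLC with UV detection at 290 nm. Plasma is given in μg/mL and brain in μg/g wet weight, as mean ± SD.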

[4] = system: Rattus norvegicus; assay: Brain level concentration after IV administration (4.6 mg/kg) in male rats at 2 hours; format: functional, organism-based; summary of the method: as §4
[5] = system: Rattus norvegicus; assay: Plasma level concentration after IV administration (4.6 mg/kg) in male rats at 0.25 hours; format: functional, organism-based; summary of the method: as §4
[6] = system: Rattus norvegicus; assay: Plasma level concentration after IV administration (4.6 mg/kg) in male rats at 2 hours; format: functional, organism-based; summary of the method: as §4
[7] = system: Rattus norvegicus; assay: Neocortical infarct volume after IV administration (2 hr post-MCAO) in 9 rats by method A at the dose 0.03 mg/kg; format: functional
Summary of the method: (§5)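 Left MCA was permanently occluded by a subtemporal approach in male SHR (240–350 g) under ketamine/xylazine, with temperature kept at 36–38 °C. A single tail-vein bolus was given 2 h after occlusion, in vehicle of 2% DMSO and 98% propylene glycol. At 24 h the brain was perfused with 3% TTC, incubated 30 min at 37 °C and fixed. Neocortical infarct volume (mm3) was measured by planimetry of 2 mm slices and reported as mean (SE) and % reduction versus vehicle.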

[8] = system: Rattus norvegicus; assay: Neocortical infarct volume after IV administration (2 hr post-MCAO) in 9 rats by method A at the dose 0.1 mg/kg; format: functional; summary of the method: as §5
[9] = system: Rattus norvegicus; assay: Neocortical infarct volume after IV administration (2 hr post-MCAO) in 9 rats by method B at the dose 0.1 mg/kg; format: functional
[10] = system: Rattus norvegicus; assay: Neocortical infarct volume after intraperitoneal administration (2 hr post-MCAO) in 11 rats by method B at the dose level 10(mg/kg).; format: functional
Summary of the method: (§6)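 Permanent left MCA occlusion in male SHR (240–350 g) under ketamine/xylazine, at 36–38 °C. Compound was given intraperitoneally 2 h after occlusion in 2% DMSO/98% propylene glycol. At 24 h, infarcts were stained with 3% TTC perfusion, slices were cut at 2 mm, and neocortical infarct volume was measured by planimetry. Results are given as mean (SE) and % reduction versus vehicle from the same study.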

[11] = system: Rattus norvegicus; assay: Neocortical infarct volume after intraperitoneal administration (2 hr post-MCAO) in 11 rats by method B at the dose level 20(mg/kg).; format: functional; summary of the method: as §6
[12] = as §1; format: functional, Mus musculus, Oocyte; summary of the method: as §2
[13] = system: Rattus norvegicus; assay: Neocortical infarct volume after IV administration (2 hr post-MCAO) in 9 rats by method B at the dose 0.01 mg/kg
[14] = system: Rattus norvegicus; assay: Neocortical infarct volume after intraperitoneal administration (2 hr post-MCAO) in 9 rats by method A at the dose 10 mg/kg
[15] = system: Rattus norvegicus; assay: Neocortical infarct volume after IV administration (2 hr post-MCAO) in 9 rats by method A at the dose 10.0 mg/kg; Toxic at 10.0% reduction level; settings: in vivo
[16] = organism: Rattus norvegicus; assay: Electrically stimulated [3H]glutamate release in hippocampal slices; format: functional, Hippocampus; summary of the method: as §3
[17] = system: Rattus norvegicus; assay: Neocortical infarct volume after IV administration (2 hr post-MCAO) in 13 rats by method A at the dose 10.0 mg/kg; format: functional; summary of the method: as §5
[18] = system: Rattus norvegicus; assay: Neocortical infarct volume after IV administration (2 hr post-MCAO) in 13 rats by method A at the dose 5.0 mg/kg; format: functional; summary of the method: as §5
[19] = system: Rattus norvegicus; assay: Neocortical infarct volume after IV administration (2 hr post-MCAO) in 13 rats by method A at the dose 1.0 mg/kg; format: functional; summary of the method: as §5
[20] = Effect on Maxi-K mediated outward current in Xenopus laevis oocytes expressing cloned mSlo maxi-K channels at 20 uM; format: functional, Mus musculus, Oocyte; summary of the method: as §2

SMILES	Increase [1] [%]	also measured
CN1CCN(c2ccc(O)c(C3(O)C(=O)Nc4cc(C(F)(F)F)ccc43)c2)CC1 (configuration not stated)	91	
COc1ccc(Cl)cc1[C@]1(O)C(=O)Nc2cc(C(F)(F)F)ccc21 (stereo in doubt; (-)-7c)	116	
O=C1Nc2cc(C(F)(F)F)ccc2C1c1cc(Cl)ccc1O (racemic)		Control [2]: 71%; Concentration [3]: 2.4 µg/g; Concentration [4]: 0.23 µg/g; Concentration [5]: 3.3 µg/mL; Concentration [6]: 0.28 µg/mL; Reduction [7]: 18%; Reduction ([8]; 0.1 mg/kg): 9% and 0% and 6%; Reduction [9]: 4% and 12%; Reduction [10]: 24%; Reduction [11]: 9%; Increase [12]: 164%; Increase [13]: -7%; Reduction [14]: 26%; Toxic [15]: Toxic
Cc1ccc2c(c1)C(O)(c1cc(Cl)ccc1O)C(=O)N2 (configuration not stated)	100	
O=C1Nc2ccc(F)cc2C1(O)c1cc(Cl)ccc1O (configuration not stated)	106	
COc1ccc(Cl)cc1C1(O)C(=O)Nc2cc(C(F)(F)F)ccc21 (racemic)	120	
O=C1Nc2ccccc2C1(O)c1cc(Cl)ccc1O (configuration not stated)	95	
O=C1Nc2cc(C(F)(F)F)ccc2C1(O)c1cc(Cl)ccc1O (racemic) [listing 1 of 2 here]	131	Control [16]: 89% and 93%; Reduction [17]: 4%; Reduction [18]: 10%; Reduction [8]: 4%; Reduction [19]: 10%
O=C1Nc2cc(C(F)(F)F)ccc2C1(O)c1ccc(Cl)cc1O (configuration not stated)	93	
O=C1Nc2cc(C(F)(F)F)ccc2C1(O)c1cc(Cl)ccc1O (single isomer, unassigned; (-))	141	
O=C1Nc2cc(C(F)(F)F)ccc2C1(O)c1cc(Cl)cc(I)c1O (configuration not stated)	124	
O=C1Nc2cc(C(F)(F)F)ccc2C1(O)c1cc(I)ccc1O (configuration not stated)	107	
O=C1Nc2ccc([N+](=O)[O-])cc2C1(O)c1cc(Cl)ccc1O (configuration not stated)	78	
COc1ccc(O)c(C2(O)C(=O)Nc3cc(C(F)(F)F)ccc32)c1 (configuration not stated)	81	
O=C1Nc2cc(C(F)(F)F)ccc2C1(O)c1cccc(Cl)c1 (configuration not stated)	97	
O=C1Nc2cc(C(F)(F)F)ccc2C1(O)c1cc(-c2ccccc2)ccc1O (configuration not stated)	106	
O=C1Nc2cc(C(F)(F)F)ccc2C1(O)c1cc(C(F)(F)F)ccc1O (configuration not stated)	130	
O=C1Nc2cc(C(F)(F)F)ccc2C1(O)c1cc(Cl)c(Cl)cc1O (configuration not stated)	107	
O=C1Nc2cc(C(F)(F)F)cc(C(F)(F)F)c2C1(O)c1cc(Cl)ccc1O (configuration not stated)	127	
Cc1ccc(O)c(C2(O)C(=O)Nc3cc(C(F)(F)F)ccc32)c1 (configuration not stated)	106	
COc1ccc(Cl)cc1C1(O)C(=O)Nc2ccc(C(F)(F)F)cc21 (configuration not stated)		Increase [20]: 109%

SMILES	Increase [1] [%]	also measured
O=C1Nc2cc(C(F)(F)F)ccc2C1(O)c1c(O)ccc2ccccc12 (configuration not stated)	116	
O=C1Nc2cc(C(F)(F)F)ccc2C1(O)c1cc(Cl)cc(Cl)c1O (configuration not stated)	108	
O=C1Nc2cc(C(F)(F)F)ccc2C1(O)c1ccccc1 (configuration not stated)	87	
COc1ccc(Cl)cc1[C@]1(O)C(=O)Nc2cc(C(F)(F)F)ccc21 (stereo in doubt; (+)-7c)	117	
Nc1cc(O)c(C2(O)C(=O)Nc3cc(C(F)(F)F)ccc32)cc1Cl (configuration not stated)		Increase [12]: 94%
O=C1Nc2cc(C(F)(F)F)ccc2C1(O)c1ccc(C(F)(F)F)cc1O (configuration not stated)	108	
Nc1ccc(C2(O)C(=O)Nc3cc(C(F)(F)F)ccc32)c(O)c1 (configuration not stated)		Increase [12]: 92%
O=C1Nc2cccc(C(F)(F)F)c2C1(O)c1cc(Cl)ccc1O (configuration not stated)	127	
O=C1Nc2c(C(F)(F)F)cccc2C1(O)c1cc(Cl)ccc1O (configuration not stated)	122	
O=C1Nc2cc(C(F)(F)F)ccc2C1(O)c1cccc(Cl)c1O (configuration not stated)	116	
O=C1Nc2ccccc2C1c1cc(Cl)ccc1O (configuration not stated)	139	
O=C1Nc2cc(C(F)(F)F)ccc2[C@@]1(O)c1cc(Cl)ccc1O	123	
O=C1Nc2ccc(C(F)(F)F)cc2C1(O)c1cc(Cl)ccc1O (configuration not stated)	108	
O=c1[nH]c2cc(C(F)(F)F)ccc2n1-c1cc(Cl)ccc1O	132	
O=C1Nc2cc(C(F)(F)F)ccc2C1(O)c1cc(Br)ccc1O (configuration not stated)	89	
O=C1Nc2cc(C(F)(F)F)ccc2C1(O)c1cc(Cl)ccc1O (racemic) [listing 2 of 2 here]		Concentration [3]: 1.34 µg/g; Concentration [4]: 0.87 µg/g; Concentration [5]: 1.2 µg/mL; Concentration [6]: 0.231 µg/mL
O=C1Nc2cc(Cl)cc(Cl)c2C1(O)c1cc(Cl)ccc1O (configuration not stated)	117	
COc1ccc(Cl)cc1C1C(=O)Nc2cc(C(F)(F)F)ccc21 (configuration not stated)	110	
O=C1Nc2cc(C(F)(F)F)ccc2C1(O)c1ccccc1O (configuration not stated)	90	
O=C1Nc2cc(C(F)(F)F)ccc2C1(O)c1cc(F)ccc1O (configuration not stated)	97	
